Reference: ChEMBL document CHEMBL1124534, “Synthesis, mechanism of action, and biological evaluation of mitosenes” (1989)
≈ marks a conversion by molar mass, not a printed value. Blank lines part the entries; values can stand above or below the compound they belong to.

Tests used:
[1] = tested on: A204; assay: In vitro antitumor activity against A204 rhabdomyosarcoma tumor cell line was determined; format: functional; conditions: Homo sapiens, read-out: ID50 (the source's name)
Method in brief: (§1)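 Cell growth inhibition in vitro measured by the PIT method, with mitomycin C as positive reference.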

[2] = tested on: L1210; assay: In vitro antitumor activity against L1210 lymphocytic leukemia tumor cell line was determined; format: functional; conditions: Mus musculus, read-out: ID50 (the source's name)
Method in brief: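 Inhibition of L1210 leukemia colony formation in vitro, with mitomycin C as positive reference.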

[3] = tested on: Mus musculus; assay: Body wieght treated/body weight untreated controls of compound (40 mg/Kg) was evaluated in vivo for antitumor activity against MAC 16 in female NMRI mice on day 12; format: functional
[4] = tested on: Mus musculus; assay: Body wieght treated/body weight untreated controls of compound (40 mg/Kg) was evaluated in vivo for antitumor activity against MAC 16 in female NMRI mice on day 4; format: functional
[5] = tested on: Mus musculus; assay: Percentage change in body weight [(day 6 - day 1)/ day 1] for antitumor activity against P388 Leukemia in CD2 mice at fractioned dose treatment of 25 mg/Kg; format: functional
Method in brief: (§2)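 Mouse P388 leukemia model. Drugs were given intraperitoneally, either as a single injection or once daily for 9 consecutive days (fractioned schedule). Outcomes were median survival time in days, %T/C, and % body weight change.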

[6] = tested on: Mus musculus; assay: Percentage change in body weight [(day 6 - day 1)/ day 1] for antitumor activity against P388 Leukemia in CD2 mice at fractioned dose treatment of 70 mg/Kg; format: functional; conditions: in the assay text read “single dose treatment” for “fractioned dose treatment”; method in brief: as §2
[7] = tested on: Mus musculus; assay: Mean relative body weight change of treated / mean relative body weight change of control when compound (50 mg/kg/day) administered to inhibit growth of human tumor xenograft GXF 97 was reported at day 21 in mice; format: functional
Method in brief: (§3)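 GXF 97 xenograft grown subcutaneously in nude mice for 24 days, then randomized; ip dosing began 1 day later, given on days 1-4, with 4-5 mice per group. Read-out is mean relative body weight change of treated divided by mean relative body weight change of controls, in %.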

[8] = tested on: Mus musculus; assay: Percent change in body weight [(day 6 - day 1)/ day 1] when P388 Leukemic CD2 mice were treated with a compound (50 mg/Kg); format: functional
[9] = tested on: Mus musculus; assay: Percentage change in body weight [(day 6 - day 1)/ day 1] for antitumor activity against P388 Leukemia in CD2 mice at fractioned dose treatment of 18 mg/Kg; format: functional; method in brief: as §2
[10] = tested on: Mus musculus; assay: Mean relative body weight change of treated / mean relative body weight change of control when compound (50 mg/kg/day) administered to inhibit growth of human tumor xenograft GXF 97 was reported at day 14 in mice; format: functional; method in brief: as §3
[11] = tested on: Mus musculus; assay: Mean relative body weight change of treated / mean relative body weight change of control when compound (50 mg/kg/day) administered to inhibit growth of human tumor xenograft GXF 97 was reported at day 28 in mice; format: functional; method in brief: as §3
[12] = tested on: Mus musculus; assay: Median survival time in days for antitumor activity against P388 Leukemia in CD2 mice at a single dose treatment of 50 mg/Kg; format: functional
Method in brief: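 P388 leukemia-bearing mice were given one intraperitoneal injection. The read-out was median survival time in days, reported alongside %T/C and % body weight change.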

[13] = tested on: Mus musculus; assay: Median survival time in days for antitumor activity against P388 Leukemia in CD2 mice at fractioned dose treatment of 18 mg/Kg; format: functional
Method in brief: (§4)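 P388 leukemia-bearing mice were dosed intraperitoneally once daily for 9 consecutive days (fractioned schedule). The read-out was median survival time in days, reported alongside %T/C and % body weight change.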

[14] = tested on: Mus musculus; assay: Median survival time in days for antitumor activity against P388 Leukemia in CD2 mice at fractioned dose treatment of 25 mg/Kg; format: functional; method in brief: as §4
[15] = tested on: Mus musculus; assay: Percent inhibition of compound (50 mg/Kg) was evaluated in vivo for antitumor activity against MAC 13 in female NMRI mice on day 2; format: functional
Method in brief: (§5)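 MAC 13 in female NMRI mice. Drugs were given in arachis oil BP by ip route on day 2 or day 29. % inhibition was derived from treated/untreated control tumor weight (volume); a negative value indicates stimulation.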

[16] = tested on: Mus musculus; assay: Percent inhibition of compound (50 mg/Kg) was evaluated in vivo for antitumor activity against MAC 13 in female NMRI mice on day 29; format: functional; method in brief: as §5
[17] = tested on: Mus musculus; assay: Ability of intraperitoneally administered compound (50 mg/kg/day) to inhibit growth of human tumor xenograft GXF 97 was assessed on day 14 tested in five mice; format: functional
Method in brief: (§6)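 GXF 97 human gastric xenograft grown subcutaneously in nude mice for 24 days, then randomized; dosing began 1 day later as ip injections on days 1-4. Groups had 4-5 mice. Tumor length and width were measured. %T/C = median relative tumor size of treated / median relative tumor size of controls.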

[18] = tested on: Mus musculus; assay: Ability of intraperitoneally administered compound (50 mg/kg/day) to inhibit growth of human tumor xenograft GXF 97 was assessed on day 21 tested in five mice; format: functional; method in brief: as §6
[19] = tested on: Mus musculus; assay: Percent T/C ([…]) for antitumor activity against P388 Leukemia in CD2 mice at a single dose treatment of 50 mg/Kg; format: functional
Method in brief: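 P388 leukemia mice given a single intraperitoneal injection. Median survival time (days) and body weight change were recorded. %T/C was derived from the survival of treated versus control mice.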

[20] = tested on: Mus musculus; assay: Percent T/C ([…]) for antitumor activity against P388 Leukemia in CD2 mice at fractioned dose treatment of 18 mg/Kg; format: functional; method in brief: as §2
[21] = tested on: Mus musculus; assay: Percent T/C ([…]) for antitumor activity against P388 Leukemia in CD2 mice at fractioned dose treatment of 25 mg/Kg; format: functional; method in brief: as §2
[22] = tested on: Mus musculus; assay: Percent T/C ([…]) for antitumor activity against P388 Leukemia in CD2 mice at fractioned dose treatment of 70 mg/kg; format: functional; conditions: in the assay text read “single dose” for “fractioned dose”; method in brief: as §2
[23] = tested on: Mus musculus; assay: Ability of intraperitoneally administered compound (50 mg/kg/day) to inhibit growth of human tumor xenograft GXF 97 was assessed on day 28 tested in five mice; format: functional; method in brief: as §6
[24] = tested on: Mus musculus; assay: Relative tumor size on day 28 was reported when compound (50 mg/kg/day) administered to inhibit growth of human tumor xenograft GXF 97 in mice tested after 28 days; format: functional
Method in brief: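 GXF 97 human gastric xenograft grown subcutaneously in nude mice for 24 days, then mice randomized; treatment began 1 day later. Fractioned ip injections on days 1-4, or single iv injection on day 1; 4-5 mice per group. Tumor size from length and width; relative tumor size (% of controls) read at day 28.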

[25] = tested on: Mus musculus; assay: Compound (40 mg/Kg) was evaluated in vivo for antitumor activity against MAC 16 in female NMRI mice on day 12 and ratio of tumor weight of treated to that of control was determined; format: functional
[26] = tested on: Mus musculus; assay: Compound (40 mg/Kg) was evaluated in vivo for antitumor activity against MAC 16 in female NMRI mice on day 4 and ratio of tumor weight of treated to that of control was determined; format: functional
[27] = tested on: WiDr; assay: In vitro antitumor activity against WiDr colon carcinoma tumor cell line was determined; format: functional; conditions: Homo sapiens, read-out: ID50 (the source's name); method in brief: as §1
[28] = tested on: Mus musculus; assay: Median survival time in days for antitumor activity against P388 Leukemia in CD2 mice at single dose treatment of 70 mg/kg
[29] = tested on: Mus musculus; assay: Compound (50 mg/Kg) was evaluated in vivo for antitumor activity against MAC 13 in female NMRI mice on day 2 and ratio of tumor weight of treated to that of control was determined
[30] = tested on: Mus musculus; assay: Compound (50 mg/Kg) was evaluated in vivo for antitumor activity against MAC 13 in female NMRI mice on day 29 and ratio of tumor weight of treated to that of control was determined

Compound: COC1=C(C)C(=O)c2c(c(CO)c3n2CCC3O)C1=O (stereo unspecified)
- IC50 [1]: 0.641 µg/mL (≈ 2.31 µM)
- IC50 [2]: 2.6 µg/mL (≈ 9.39 µM)
- BW [3]: 93%
- BW [4]: 118%
- BWC [5]: 17.1%
- BWC [6]: -0.9%
- BWC [7]: 107.2%
- BWC [8]: 2.5%
- BWC [9]: 17.3%
- BWC [10]: 103.8%
- BWC [11]: 103.4%
- MST [12]: 11 days
- MST [13]: 11 days
- MST [14]: 11 days
- I [15]: 3%
- I [16]: -21%
- T/C [17]: 12.6%
- T/C [18]: 4.8%
- T/C [19]: 100%
- T/C [20]: 100%
- T/C [21]: 100%
- T/C [22]: 91%
- T/C [23]: 3.1%
- Relative TS [24]: 20.6%
- T/C [25]: 89%
- T/C [26]: 102%
- IC50 [27]: 1.33 µg/mL (≈ 4.81 µM)
- MST [28]: 10 days
- T/C [29]: 97%
- T/C [30]: 121%

- IC50 [1]: 1.2 µg/mL (≈ 4.31 µM)
- IC50 [2]: 1.33 µg/mL (≈ 4.78 µM)
- IC50 [27]: 2.17 µg/mL (≈ 7.83 µM)
Compound: COC1=CC(=O)c2c(c(CO)c3n2CCCC3O)C1=O (stereo unspecified)

Compound: CC(=O)OCc1c2c(n3c1C(OC(C)=O)CC3)C(=O)C(C)=C(N1CC1)C2=O (stereo unspecified)
- IC50 [1]: 0.001 µg/mL (≈ 0.00269 µM)
- IC50 [2]: 0.166 µg/mL (≈ 0.446 µM)
- IC50 [27]: 0.02 µg/mL (≈ 0.0537 µM)

- IC50 [1]: 0.479 µg/mL (≈ 1.12 µM)
- IC50 [2]: 0.217 µg/mL (≈ 0.509 µM)
- IC50 [27]: 0.492 µg/mL (≈ 1.15 µM)
Compound: COC1=C(Br)C(=O)c2c(c(COC(C)=O)c3n2CCC3OC(C)=O)C1=O (stereo unspecified)

- IC50 [1]: 0.133 µg/mL (≈ 0.368 µM)
- IC50 [2]: 0.582 µg/mL (≈ 1.61 µM)
- IC50 [27]: 0.115 µg/mL (≈ 0.318 µM)
Compound: COC1=CC(=O)c2c(c(COC(C)=O)c3n2CCCC3OC(C)=O)C1=O (stereo unspecified)

- IC50 [1]: 2.69 µg/mL (≈ 9.23 µM)
- IC50 [2]: 3.72 µg/mL (≈ 12.8 µM)
- IC50 [27]: 5.89 µg/mL (≈ 20.2 µM)
Compound: COC1=C(C)C(=O)c2c(c(CO)c3n2CCCC3O)C1=O (stereo unspecified)

- IC50 [1]: 0.001 µg/mL (≈ 0.00299 µM)
- IC50 [2]: 0.118 µg/mL (≈ 0.353 µM)
- IC50 [27]: 0.029 µg/mL (≈ 0.0867 µM)
Compound: CCNC(=O)OCc1c2c(n3c1C(O)CC3)C(=O)C=C(OC)C2=O (stereo unspecified)

- IC50 [1]: < 0.1 µg/mL
- IC50 [2]: 1.54 µg/mL (≈ 4.1 µM)
- IC50 [27]: 0.171 µg/mL (≈ 0.456 µM)
Compound: COC1=C(C)C(=O)c2c(c(COC(C)=O)c3n2CCCC3OC(C)=O)C1=O (stereo unspecified)
